For 5 molecules, Activity results are on record in ChEMBL document CHEMBL1275419, “The thymidine-dependent small-colony-variant phenotype is associated with hypermutability and antibiotic resistance in clinical Staphylococcus aureus isolates” (Antimicrob Agents Chemother, 2008).

Holding throughout (format): functional, organism-based
The subject of assay [1] is Staphylococcus aureus. The experiment in a line: Antibacterial activity against normal-colony variant Staphylococcus aureus derived from non cystic fibrosis patient assessed as resistant isolates at 37 degC after 24 hrs by disk diffusion method. A digest of the protocol:
(§1)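 Disk diffusion per CLSI guidelines (fosfomycin per French CA-SFM guidelines). NCV isolates tested on plain Mueller-Hinton agar and incubated 24 h at 37°C. Isolates scored susceptible or resistant per agent.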
In general terms: In agar diffusion tests the substance spreads into inoculated agar from a disc or well.

For assay [2], the system named is Staphylococcus aureus. The experiment in a line: Antibacterial activity against normal-colony variant Staphylococcus aureus derived from cystic fibrosis patient assessed as resistant isolates at 37 degC after 24 hrs by disk diffusion method. A digest of the protocol:
as §1

Assay [3] concerns Staphylococcus aureus. The experiment in a line: Antibacterial activity against thymidine-dependent small-colony variant Staphylococcus aureus derived from cystic fibrosis patient assessed as resistant isolates at 37 degC after 24 hrs by disk diffusion method. In outline:
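Disk diffusion per CLSI guidelines (fosfomycin per French CA-SFM guidelines). Thymidine-dependent SCVs cannot grow without thymidine, so they were tested on Mueller-Hinton agar with 5% defibrinated sheep blood and incubated 24 h at 37°C. Isolates scored susceptible or resistant per agent.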

Calls of active or inactive are those of the source. No cut-off for these calls is given here.

For the molecule GENTAMICIN, the result with Staphylococcus aureus [1] and in the assay on Staphylococcus aureus [2] was Active. Moreover, the result in the assay on Staphylococcus aureus [3] was inactive.
Turning to `CO[C@H]1/C=C/O[C@@]2(C)Oc3c(C)c(O)c4c(O)c(c(/C=N/N5CCN(C)CC5)c(O)c4c3C2=O)NC(=O)/C(C)=C\C=C\[C@H](C)[C@H](O)[C@@H](C)[C@@H](O)[C@@H](C)[C@H](OC(C)=O)[C@@H]1C`, the result in the assay with Staphylococcus aureus [1] and in the assay on Staphylococcus aureus [2] was Active. In the assay on Staphylococcus aureus [3], the result was inactive.
For the molecule `O=C(O)c1cn(C2CC2)c2cc(N3CCNCC3)c(F)cc2c1=O`, the outcome in the assay on Staphylococcus aureus [1] and with Staphylococcus aureus [2] was Active. In addition, in the assay on Staphylococcus aureus [3], the outcome was inactive.
In the case of `C[C@@H]1O[C@@H]1P(=O)(O)O`, the outcome in the assay with Staphylococcus aureus [1] and with Staphylococcus aureus [2] was Active. The outcome in the assay on Staphylococcus aureus [3] was inactive.
With `CC[C@H]1OC(=O)[C@H](C)[C@@H](O[C@H]2C[C@@](C)(OC)[C@@H](O)[C@H](C)O2)[C@H](C)[C@@H](O[C@@H]2O[C@H](C)C[C@H](N(C)C)[C@H]2O)[C@](C)(O)C[C@@H](C)C(=O)[C@H](C)[C@@H](O)[C@]1(C)O`, the result in the assay with Staphylococcus aureus [1] and with Staphylococcus aureus [2] was Active. For the same molecule, in the assay with Staphylococcus aureus [3], the outcome was inactive.
